Where “and” joins values, the source holds several entries; their conditions need not be identical. Identical values can stand only once. Calls of active or inactive are those of the source.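 How the source made its calls: active means signal drops and an active concentration is fitted at or below ten times the top valid dose of that sample; inconclusive means flat fit between -70 and -30%, or poor fit quality; inactive means the rest.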
Tests used:
[1] = system: Vibrio harveyi BB721 quorum sensing luminescence, 9 h; experiment: Vibrio harveyi quorum sensing luminescence inhibitors, dose response, counter-screen for LuxS inhibitor project, strain BB721, dry powder, set 2 (AID 493096)
Summary of the method: (§1)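 Material: Vibrio harveyi BB721, strain with quorum sensing constitutively on. Buffer or medium: AB medium. Schedule: compound exposure of 9 h at 30 °C.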

[2] = as above; details: Vibrio harveyi BB721 quorum sensing luminescence, 9 h; at 16 µM (top of the series)
Summary of the method: as §1

Row | SMILES | AC50 [1] | activity change, negative = inhibition [2]
1 | CCc1ccc(S(=O)(=O)Nc2ccc(Br)cn2)cc1 | 14.8 µM | 
2 | O=C1C=C/C(=C/Br)O1 | 6.86 µM | 
3 | Cc1cccc(NS(=O)(=O)c2ccc(Oc3ccccc3)cc2)n1 | 11.1 µM and 15.4 µM | 
4 | Cc1cccc(NC(=O)c2ccc(Oc3ccccc3)cc2)n1 | 14.9 µM | 
5 | COc1cc(NC(=O)CN2C(=O)NC(c3ccccc3)(c3ccccc3)C2=O)cc(OC)c1 | 0.769 µM and 1.14 µM | 
6 | CCc1ccc(C(=O)Nc2ccc(Br)cn2)cc1 |  | -2.33% (inactive)
